Assay results published in ChEMBL document CHEMBL2151009, “Structures and mechanisms of antitumor agents: xestoquinones uncouple cellular respiration and disrupt HIF signaling in human breast tumor cells” (J Nat Prod, 2012).
Structures can show the parent of a compound that is named as a salt. The source made the active and inactive calls. The calls are words filed in the database; no cut-off is given here.

Key:
T47D [1] = test: Decrease in mitochondrial membrane potential in human T47D cells at 10 uM after 15 to 20 mins by TMRM assay; assay type: functional, cell-based
Summary of the method: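 T47D cells preloaded with TMRM, then given compound. Epifluorescence images taken before and 15–20 min after addition. Per-cell fluorescence intensity quantified; solvent control 0.26% DMSO; FCCP as reference. Groups compared by unpaired t test.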

T47D [2] = test: Effect on cellular respiration in human T47D cells assessed as increase in oxygen consumption at 10 to 30 uM; assay type: functional
Summary of the method: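 Oxygen consumption of intact respiring T47D cells. Compound added in half-log increments; FCCP as reference uncoupler. Rate expressed as % of untreated control. For 10 and 30 μM: mean + SD from three independent experiments. Lower concentrations: n = 2.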

MDA-MB-231 [3] = test: Cytotoxicity against human MDA-MB-231 cells after 48 hrs by SRB assay; assay type: functional, cell-based; settings: MDA-MB-231, 48 h
Summary of the method: (§1)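 Cells from ATCC treated 48 h with compounds from DMSO stocks (final DMSO under 0.5%). IC50 and 95% CI fitted from one experiment run in triplicate.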

T47D [4] = test: Cytotoxicity against human T47D cells after 48 hrs by SRB assay; assay type: functional, cell-based; summary of the method: as §1
[5] = target: T1, Hypoxia inducible factors; HIF-1-alpha, HIF-2-alpha (Homo sapiens, UniProt Q16665+Q99814); test: Inhibition of 1,10-phenanthroline-induced HIF1 activation in human T47D cells after 16 hrs by HRE3-TK-luciferase reporter gene assay; assay type: cell-based
Summary of the method: (§2)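 T47D reporter assay for HIF-1 activity. Induced by hypoxia (1% O2) or by 1,10-phenanthroline (10 μM). Compounds tested at 0.3–30 μM in half-log steps; cycloheximide 1 μM as positive control. Luciferase signal expressed as % inhibition of the induced control without compound. IC50 and 95% CI from one experiment in triplicate.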

[6] = target: T1, Hypoxia inducible factors; HIF-1-alpha, HIF-2-alpha; test: Inhibition of HIF1-mediated VEGF production in human T47D cells under hypoxic condition at 10 uM after 16 hrs by ELISA; assay type: cell-based
Summary of the method: (§3)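 T47D cells exposed 16 h to hypoxia (1% O2) or to 1,10-phenanthroline (10 μM), with compound at 10 μM. Secreted VEGF in conditioned medium measured by ELISA and normalized to cellular protein. Cycloheximide 10 μM as positive control; normoxic medium control included. Mean + SD of one experiment in triplicate.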

[7] = target: T1, Hypoxia inducible factors; HIF-1-alpha, HIF-2-alpha; test: Inhibition of HIF1-mediated VEGF production in human T47D cells under 1,10-phenanthroline-induced hypoxic condition at 10 uM after 16 hrs by ELISA; assay type: cell-based; summary of the method: as §3
[8] = target: T1, Hypoxia inducible factors; HIF-1-alpha, HIF-2-alpha; test: Inhibition of hypoxia-induced HIF1 activation in human T47D cells after 16 hrs by HRE3-TK-luciferase reporter gene assay; assay type: cell-based; summary of the method: as §2
MDA-MB-231 [9] = test: Cytotoxicity against human MDA-MB-231 cells assessed as decrease in cell viability at 30 uM after 48 hrs by SRB assay; assay type: functional
T47D [10] = test: Cytotoxicity against human T47D cells assessed as decrease in cell viability at 30 uM after 48 hrs by SRB assay; assay type: functional

| SMILES | IC50 [5] [µM] | inhibition [6] | inhibition [7] | IC50 [8] [µM] | Activity (T47D [1]) | Activity (T47D [2]) [%] | IC50 (MDA-MB-231 [3]) [µM] | IC50 (T47D [4]) [µM] | Activity (MDA-MB-231 [9]) [%] | Activity (T47D [10]) [%] |
| --- | --- | --- | --- | --- | --- | --- | --- | --- | --- | --- |
| C[C@@]12CCCc3coc(c31)C(=O)c1cc3c(cc12)C(=O)CCC3=O | 4.2 | inactive | inactive | 10.6 | – | – | 28.1 | 15.9 | – | – |
| C[C@@]12CCCc3coc(c31)C(=O)c1cc3c(cc12)C(=O)C1=NCCS(=O)(=O)C1=C3O [ADOCIAQUINONE A] | 0.2 | inactive | Active | 6.4 | inactive | 47 | 6.3 | 2.6 | – | – |
| C[C@@]12CCCc3coc(c31)C(=O)c1cc3c(cc12)C(=O)C1=C(NCCS1(=O)=O)C3=O [ADOCIAQUINONE B] | 0.2 | inactive | Active | 4.6 | – | – | 6.1 | 2.9 | – | – |
| C[C@@]12CCCc3coc(c31)C(=O)c1cc3c(O)ccc(OS(=O)(=O)O)c3cc12 [XESTOQUINOL SULFATE] | > 30 | – | – | > 30 | – | – | > 30 | > 30 | <5 | <5 |
| C[C@@]12CCCc3coc(c31)C(=O)c1cc3c(cc12)C(=O)C=CC3=O [XESTOQUINONE] | 7.3 | inactive | inactive | 12.3 | inactive | 47 | 20.6 | 13.8 | – | – |

More lines, main results first:

| IC50 [5] [µM] | inhibition [6] | inhibition [7] | IC50 [8] [µM] | SMILES | Activity (T47D [1]) | Activity (T47D [2]) [%] | IC50 (MDA-MB-231 [3]) [µM] | IC50 (T47D [4]) [µM] | Activity (MDA-MB-231 [9]) [%] | Activity (T47D [10]) [%] |
| --- | --- | --- | --- | --- | --- | --- | --- | --- | --- | --- |
| 1.2 | Active | Active | 1.7 | C[C@@]12CCCc3coc(c31)C(=O)c1cc3c(cc12)C(=O)C=C(CO)C3=O | Active | 47 | 6.5 | 3.6 | – | – |
| 1.5 | Active | Active | 2.3 | C[C@@]12CCCc3coc(c31)C(=O)c1cc3c(cc12)C(=O)C(CO)=CC3=O | – | – | 6.3 | 4.3 | – | – |
